Compounds with a hit are over-represented: about 3.5% of the library has one in this group of screens.
RGS4 inh: human RGS4 inhibition; P49798; AID 463165; HEK293 M3R/RGS4 inducible, Fluo-4 calcium flux; active compounds read high; triggered by carbachol at its EC20; B-score at 10 µM; 310,000 tested, 0.45% active;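 active = B-score, a plate-corrected calcium signal, over three deviations above library mean, with baseline fluorescence within five deviations of library mean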;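 also: RGS4 expression induced by doxycycline in cells with stable M3 receptor; B-score is computed from the integrated fluorescence ratio over baseline after carbachol; higher B-score means a larger calcium signal and so more RGS4 inhibition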
Target sequence (P49798 whole entry, looked up): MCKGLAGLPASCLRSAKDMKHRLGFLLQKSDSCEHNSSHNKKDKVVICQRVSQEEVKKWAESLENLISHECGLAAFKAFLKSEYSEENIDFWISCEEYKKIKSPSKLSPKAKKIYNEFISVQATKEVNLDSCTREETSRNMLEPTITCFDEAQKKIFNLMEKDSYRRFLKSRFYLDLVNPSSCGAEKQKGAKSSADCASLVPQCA
MrgX1 ag: human MrgX1 receptor agonism, primary screen; Q96LB2; MrgX1-HEK293 cells, Fluo-4 calcium fluorescence, agonist mode; active compounds read high; B-score at 10 µM; 310,000 tested, 0.44% active; AID 588627;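 active = calcium response B-score plate-corrected fluorescence ratio at least 3 library SD, with starting fluorescence B-score inside 5 SD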
Target sequence (Q96LB2 whole entry, looked up): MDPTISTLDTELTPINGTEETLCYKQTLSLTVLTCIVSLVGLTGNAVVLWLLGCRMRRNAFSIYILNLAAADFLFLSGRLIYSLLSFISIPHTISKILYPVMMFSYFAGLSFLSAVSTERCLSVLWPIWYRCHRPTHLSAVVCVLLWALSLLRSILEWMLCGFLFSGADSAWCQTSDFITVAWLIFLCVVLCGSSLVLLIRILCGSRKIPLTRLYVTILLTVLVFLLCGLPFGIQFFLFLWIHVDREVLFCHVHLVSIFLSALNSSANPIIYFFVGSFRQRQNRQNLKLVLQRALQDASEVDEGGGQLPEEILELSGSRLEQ
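Test system: HEK293 cells stably expressing human MrgX1 receptor; amount: 15,000 cells per well; doses: compound delivered in addition one of three; times: overnight plating before 1 h dye loading; detection: Fluo-4 NW calcium-flux fluorescence, kinetic read; read-out basis: B-scored fluorescence response ratio; controls: positive and negative controls per plate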
MrgX1 antag: human MrgX1 receptor antagonism, primary screen; Q96LB2; MRGX1-HEK293 calcium flux, Fluo-4, BAM8-22 antagonism; active compounds read low; B-score at 10 µM; 310,000 tested, 1.3% active;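 active = calcium-response B-score plate-corrected more than 3 library SD below zero, starting fluorescence within 5 deviations, no agonist response on first addition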;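 also: peak minus trough fluorescence over baseline after final BAM8-22 challenge near maximal dose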
RGS4 pot: RGS4 potentiation or activation; HEK293 M3R/inducible RGS4, carbachol calcium flux Fluo4; active compounds read low; B-score at 10 µM; 310,000 tested, 0.92% active;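 active = B-score of the integrated calcium signal more than 4 SD below the library mean, with starting fluorescence not abnormally high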;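 also: negative B-score means reduced calcium response which marks RGS4 activation or potentiation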
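Assay system: Inducible-RGS4 HEK293 cells carrying M3 receptor | Schedule: Compound preincubation 20 min at room temperature before agonist | Signal: Kinetic calcium fluorescence imaging with Fluo4-AM dye, 2 µM | Read-out basis: B score from integrated fluorescence ratio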
MrgX1 PAM: allosterically activates human MrgX1 receptor signaling; MrgX1-HEK293, Fluo-4 calcium flux, FDSS; active compounds read high; B-score at 10 µM; 310,000 tested, 0.63% active;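 active = plate-corrected calcium response at least 3 library SD above typical, normal starting fluorescence, not activating the receptor alone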;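 also: compound read alongside a low EC10 to EC30 dose of BAM8-22 agonist; peak minus trough fluorescence over baseline measured at the second addition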
RGS4 block valid: RGS4 inhibitor validation | AID 492999 | 1,700 tested, 65% active | HEK293 M3R/RGS4, carbachol calcium Fluo-4 fluorescence; carbachol added at its EC20; 0 = buffer wells, 100 = carbachol control | calcium response, % at 10 µM | shares compounds with RGS4 inh;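 active = duplicate-averaged calcium response above the buffer-only control mean plus 5 SD of those controls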;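 also: integrated fluorescence ratio F max minus min over baseline F0; higher response in RGS4-induced cells means RGS4 inhibition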
M3R Ca ctr: non-induced cell nonspecific activity of RGS4 inhibitors; AID 493000; shares compounds with RGS4 inh; 1,900 tested, 20% active; HEK293 M3R non-induced, carbachol calcium Fluo-4; submaximal (EC20) carbachol stimulus; buffer wells 0%, carbachol control wells 100%; activity (percent), % at 10 µM; call rule not given here;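 also: RGS4 induction absent so cells express M3R without RGS4; higher means more calcium signal and flags a non-specific hit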
RGS4 inh ctr2: signal in non-induced cells without carbachol, RGS4 inhibitor counter-screen. shares compounds with RGS4 inh. HEK293 M3R/RGS4 non-induced, Fluo-4 calcium, no carbachol; normalised: buffer wells 0%, carbachol wells 100%. calcium response (agonist-mode artifact), % at 10 µM. 1,900 tested, 22% active;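 active = duplicate-averaged calcium rise in uninduced cells above buffer wells' mean plus 5 SD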
Numbers stand for hits; 0 = inactive; - = not tested or not shown.

SMILES | RGS4 inh | MrgX1 ag | MrgX1 antag | RGS4 pot | MrgX1 PAM | RGS4 block valid | M3R Ca ctr | RGS4 inh ctr2
O=C(Nc1ccc2c(c1)C(=O)NC2=O)c1ccc(S(=O)(=O)N2CCCC2)cc1 | 0 | 0 | 0 | 0 | 0 | - | - | -
CC1C/C(=C/c2ccccn2)C(=O)/C(=C/c2ccccn2)C1 (stereo not given) | 10 | 0 | 0 | 0 | 0 | 36% | 0 | 13%
O=[N+]([O-])c1cccnc1Oc1ccc(F)cc1 | 0 | 0 | 0 | 0 | 0 | - | - | -
CC(=O)/C(=N/Nc1ccccc1)N1CCOCC1 | 0 | 0 | 0 | 0 | 0 | 0 | 0 | 0
N#C/C(=C\c1ccccc1[N+](=O)[O-])c1nc(C2CC2)cs1 | 0 | 0 | 0 | 0 | 0 | - | - | -
CN1C(=O)/C(=C/c2cccc([N+](=O)[O-])c2)C(=O)N1c1ccccc1 | 36 | 0 | 0 | 0 | 0 | 44% | 37% | 0
O=C(CN1C(=O)S/C(=C\C=C\c2ccccc2)C1=O)N1CCOCC1 | 8.54 | 0 | 0 | 0 | 0 | 9.5% | 0 | 0
O=C(Cc1ccccc1)Nc1cc(C(=O)c2ccccc2)ccc1N1CCOCC1 | 0 | 0 | 0 | 0 | 0 | - | - | -
COC(=O)c1cc(OC)c(OC)cc1NC(=S)N1CCN(C/C=C/c2ccccc2)CC1 | 0 | 0 | 0 | 0 | 0 | - | - | -
CCN(C(=O)Cc1c(C(=O)O)n(C)c2ccccc12)c1cccc(C)c1 | 0 | 0 | 0 | 0 | 0 | 0 | 0 | 0
Cn1c(=O)[nH]c(=O)c2c1nc([N+](=O)[O-])n2Cc1ccccc1 | 12 | 0 | 0 | 0 | 0 | 71% | 42% | 0
O=C1NN(c2ccccc2)C(=O)/C1=C\c1cccc(OC(=O)c2cccs2)c1 | 20 | 27 | 0 | 0 | 0 | 70% | 0 | 0
CCOc1ccc(C(=O)Nc2nnc(NC(=S)Nc3ccccc3)s2)cc1 | 4.87 | 0 | 0 | 0 | 0 | 10.0% | 0 | 0
Cc1sc2ncnc(NCC3(N4CCOCC4)CCCCC3)c2c1C | 0 | 0 | 0 | 0 | 0 | - | - | -
O=C(O)CSc1nc(-c2ccc(Cl)cc2)nc2c1oc1ccccc12 | 4.8 | 0 | 0 | 0 | 0 | 9.0% | 0 | 7.0%
Cc1cccc(C2c3[nH]c4ccccc4c3CCN2C(=O)Cc2n[nH]c(C)n2)n1 (stereo not given) | 0 | 0 | 0 | 0 | 0 | - | 0 | 0
Cc1cccc(N=N/C(=C\O)C(=O)c2ccc(Br)cc2)c1 | 5.27 | 0 | 0 | 0 | 0 | 26.0% | 0 | 0
Cc1cc(=O)[nH]c(SCC(=O)Nc2nc(-c3ccccc3)cs2)n1 | 0 | 0 | 0 | 0 | 0 | - | 0 | 0
COc1ccc2c(c1OC)C(=O)OC2Nc1nc(-c2ccc([N+](=O)[O-])cc2)cs1 (stereo not given) | 0 | 0 | 0 | 0 | 0 | 0 | 0 | 0
NC(=O)CC(NC(=O)Cc1ccc(Cl)cc1)c1ccc(NC2CCCCCCC2)c([N+](=O)[O-])c1 (stereo not given) | 4.7 | 0 | 0 | 0 | 0 | 11% | 0 | 0
CCOC(=O)CSC1=NC(=O)/C(=C\c2ccc(Cl)cc2)S1 | 0 | 0 | 0 | 0 | 0 | 0 | 0 | 17.5%
CS(=O)(=O)c1ccc(C(=O)NCCN2C(=O)S/C(=C\c3cccnc3)C2=O)cc1[N+](=O)[O-] | 5.7 | 0 | 0 | 0 | 0 | 22% | 0 | 0
CCn1c2ccccc2c2cc(NC(=O)CSc3nnc(-c4ccccc4OC)n3N)ccc21 | 0 | 0 | 0 | 0 | 0 | - | 0 | 0
O=C(CNC1CCCCCC1)Nc1ccc(N2CCCC2)cc1 | 0 | 0 | 0 | 0 | 0 | - | - | -
Cc1cccc(N2C(=O)N3[C@@H]4c5ccccc5OC[C@@H]4[C@@H](c4ccccc4)[C@]3(C)C2=O)c1 | 0 | 0 | 0 | 0 | 0 | 0 | 0 | 0
SMILES | RGS4 inh | MrgX1 ag | MrgX1 antag | RGS4 pot | MrgX1 PAM | RGS4 block valid | M3R Ca ctr | RGS4 inh ctr2
CS(=O)(=O)N(CC(=O)NCCSCc1ccco1)c1ccc(Cl)cc1 | 0 | 0 | 0 | 0 | 0 | - | - | -
COc1ccc(C2=Nn3c(nnc3-c3ccccc3OC)SC2)cc1OC | 8.2 | 0 | 0 | 0 | 0 | 20% | 34% | 0
CC1(C(=O)NCc2ccc(Cl)c(Cl)c2)Oc2cccnc2NC1=O (stereo not given) | 0 | 0 | 0 | 0 | 0 | - | - | -
CN(Cc1c(F)cccc1Cl)C(=O)CNC(=O)c1sc2ccccc2c1Cl | 0 | 0 | 0 | 0 | 0 | - | - | -
Cc1nc(N2C(=O)C(=O)/C(=C(/O)c3ccccc3)C2c2ccco2)sc1C (stereo not given) | 6.4 | 0 | 0 | 0 | 0 | 8.5% | 0 | 0
CCC(=O)c1ccc(OCC(=O)NCC2(N3CCCCC3)CCCCC2)cc1 | 0 | 0 | 0 | 0 | 0 | - | - | -
C=CCN(C(=O)c1csnn1)C(C(=O)NCc1ccc(F)cc1)c1ccccc1F (stereo not given) | 0 | 0 | 0 | 0 | 0 | - | - | -
CC(NC(=O)CN1CCCC1)C12CC3CC(CC(C3)C1)C2 (stereo not given) | 0 | 0 | 0 | 0 | 0 | - | - | -
O=[N+]([O-])c1ccc(O)c(/C=N/NC(=S)Nc2ccc(Cl)cc2Cl)c1 | 13.9 | 0 | 0 | 0 | 0 | 18.0% | 0 | 0
COC(CNC(=O)C(=O)NCC1OCCN1C(=O)c1ccc(Cl)cc1)OC (stereo not given) | 0 | 0 | 0 | 0 | 0 | - | - | -
COCCNC(=S)N/N=C(\C)c1ccccc1OC | 5.7 | 0 | 0 | 0 | 0 | 40% | 0 | 0
Nn1cnc2c(c1=O)C1(CCCCC1)Cc1ccccc1-2 | 0 | 0 | 0 | 0 | 0 | - | - | -
COc1c(/C=C2\SC(=Nc3ccccc3Cl)NC2=O)cccc1[N+](=O)[O-] | 8.5 | 0 | 0 | 0 | 0 | 34% | 70% | 0
Cc1noc(NS(=O)(=O)c2ccc(NC(=O)c3nn(-c4ccccc4)ccc3=O)cc2)c1C | 0 | 0 | 0 | 0 | 0 | 0 | 0 | 0
Cc1ccc(Nc2nc(N)c3ccccc3n2)cc1Cl | 7.3 | 0 | 0 | 0 | 0 | 9.5% | 0 | 0
CN(Cc1ccccc1)C(=O)c1cn(C)c2ccc(S(=O)(=O)N3CCCC3)cc2c1=O | 0 | 0 | 0 | 0 | 0 | - | - | -
C=CCn1c(SC(C)CC)nc(O)cc1=O (stereo not given) | 4.8 | 0 | 0 | 0 | 0 | 0 | 0 | 0
O=C1Nc2cc(C(=O)N3CCOCC3)ccc2S/C1=C\c1ccccc1 | 0 | 0 | 0 | 0 | 0 | - | - | -
O=C(CNC(=O)c1cccs1)OCC(=O)c1ccccc1 | 0 | 0 | 0 | 0 | 0 | - | - | -
CN(C)c1ccc(N=Cc2ccco2)cc1 | - | 0 | 0 | - | 0 | - | - | -
CC(C)Oc1ccc(C(=O)/C=C2/C(=O)Nc3ccccc32)cc1 | 5.11 | 0 | 0 | 0 | 0 | 10.5% | 71.5% | 0
O=C(CC1C(=O)NCCN1Cc1ccoc1)NCCCn1ncc2ccccc21 (stereo not given) | 0 | 0 | 0 | 0 | 0 | - | - | -
